Results from ChEMBL document CHEMBL4196141, “Improved Antibacterial Activity of the Marine Peptide N6 against Intracellular Salmonella Typhimurium by Conjugating with the Cell-Penetrating Peptide Tat11 via a Cleavable Linker” (J Med Chem, 2018).
Values after ≈ are worked out from the molar mass of the structure shown. Active and inactive are the calls of the source. No cut-off for these calls is given here. Positions of bridges follow the written chain, without caps; N, C: chain ends. Residues, ends and D or L forms follow the SMILES beside them.

What was measured:
Salmonella typhimurium [1] = assay: Antibacterial activity against Salmonella typhimurium ATCC 14028 infected in ICR mouse model of peritonitis assessed as mouse survival at 1 umol/kg, ip dosed at 0.5 and 8 hrs post infection and measured daily for 7 days
Salmonella typhimurium [2] = assay: Antibacterial activity against Salmonella typhimurium ATCC 14028 infected in ICR mouse model of peritonitis assessed as reduction colony forming units in intracellular fluids at 1 umol/kg, ip dosed at 2 hrs post infection and measured after 10 hrs post dose; assay type: functional, Salmonella enterica subsp. enterica serovar Typhimurium
In short: (§1)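 Six-week-old female ICR mice (six per group) received ip S. Typhimurium ATCC14028 (5 × 10^5 CFU, 0.5 mL). Peptide was given ip 2 h post-infection and mice were killed 10 h after treatment. Peritoneum was lavaged with 5 mL ice-cold PBS and total CFU counted. For intracellular CFU, pelleted cells were treated with 100 µg/mL gentamicin for 1 h at 37 °C, washed, lysed and plated. PBS served as negative control, ciprofloxacin as positive.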

Salmonella typhimurium [3] = assay: Antibacterial activity against Salmonella typhimurium ATCC 14028 infected in ICR mouse model of peritonitis assessed as reduction colony forming units in total peritoneal fluids at 1 umol/kg, ip dosed at 2 hrs post infection and measured after 10 hrs post dose; assay type: functional, Salmonella enterica subsp. enterica serovar Typhimurium
In short: as §1

[4] = Cytotoxicity in mouse RAW264.7 assessed as cell survival at 100 uM incubated for 8 hrs by MTT assay; assay type: cell-based; conditions: RAW264.7 cells, read-out: Survival
In short: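 RAW264.7 cells seeded at 2.5 × 10^4 cells/well, cultured 24 h, then exposed for 8 h to 2-fold dilutions from 100 to 0.625 µM. MTT at 5 mg/mL added for 4 h, formazan dissolved in DMSO, absorbance read at 570 nm. Untreated cells served as control. Samples run in triplicate.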

Salmonella typhimurium [5] = assay: Antibacterial activity against Salmonella typhimurium ATCC 14028 incubated for 16 to 18 hrs at pH 7.2 by broth microdilution method; assay type: functional, Salmonella enterica subsp. enterica serovar Typhimurium; conditions: Salmonella enterica
In short: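 Broth microdilution in MH broth. S. Typhimurium ATCC14028 was grown overnight at 37 °C to semi-log phase, pelleted, and diluted to OD600 0.01; final inoculum was 5 × 10^5 CFU/mL. Plates were incubated 16–18 h at 37 °C. MIC is the lowest peptide concentration with no visible growth. Data are in duplicate from at least two independent experiments.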

[6] = Induction of hemolysis in mouse RBC at 100 uM incubated for 1 hrs at 37 degC; assay type: cell-based, Erythrocyte; conditions: red blood cells (erythrocytes), read-out: Activity
In short: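 Fresh mouse erythrocytes were washed three times in 0.9% NaCl, and an 8% suspension was incubated with peptide (2-fold dilutions, 100 to 0.3125 µM) for 1 h at 37 °C. Released hemoglobin was read at 540 nm. 1% Triton X-100 defined 100% lysis; polymyxin served as positive control and NaCl as negative.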

[7] = Drug uptake in mouse RAW264.7 using FITC-labeled compound at 5 uM incubated for 2 hrs by flow cytometry; assay type: ADME, cell-based; conditions: raw264.7, 2 h
In short: (§2)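 Confluent RAW264.7 cells were resuspended in PBS and incubated at 37 °C with 5 µM FITC-labeled peptide. Samples taken at 0.5 h and 2 h were quenched with 0.4% Trypan blue for extracellular fluorescence. Uptake (percent internalized cells) was read by flow cytometry, with free FITC as negative control.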

[8] = Drug uptake in mouse RAW264.7 using FITC-labeled compound at 5 uM incubated for 0.5 hrs by flow cytometry; assay type: ADME, cell-based; conditions: raw264.7, 0.5 h
In short: as §2

Salmonella typhimurium [9] = assay: Antibacterial activity against Salmonella typhimurium ATCC 14028 using 1 hr cathepsin B pre-treated compound followed by incubation for 16 to 18 hrs at pH 5 by broth microdilution method; assay type: functional, Salmonella enterica subsp. enterica serovar Typhimurium; conditions: Salmonella enterica
In short: (§3)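 Cathepsin B (bovine spleen, 10 µg/mL) was added for 1 h at 37 °C, and the reaction was stopped with 9 volumes of MHB. MIC was then run by broth microdilution (5 × 10^5 CFU/mL, 16–18 h, 37 °C) in medium adjusted to pH 5.0.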

[10] = Drug localisation in cytosol of mouse RAW264.7 using FITC-labeled compound at 5 uM incubated for 2 hrs by confocal microscopy; assay type: ADME, cell-based
In short: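 RAW264.7 cells were plated for 18 h at 37 °C, then given 5 µM FITC or FITC-labeled peptide for 2 h. Nuclei were stained with Hoechst 33342 and membranes with FM 4-64 (each 5 µg/mL) for 30 min at 37 °C. Cells were PBS-washed and imaged by confocal fluorescence microscopy.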

Salmonella typhimurium [11] = assay: Antibacterial activity against Salmonella typhimurium ATCC 14028 using 1 hr cathepsin B pre-treated compound at pH 5 incubated for 16 to 18 hrs at by broth microdilution method; assay type: functional, Salmonella enterica subsp. enterica serovar Typhimurium; conditions: Salmonella enterica
In short: as §3

Salmonella typhimurium [12] = assay: Antibacterial activity against Salmonella typhimurium ATCC 14028 infected in ICR mouse model of peritonitis assessed as reduction colony forming units in kidney at 1 to 2 umol/kg, ip dosed at 2 hrs post infection and measured after 10 hrs post dose; assay type: functional, Salmonella enterica subsp. enterica serovar Typhimurium
In short: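 Female ICR mice, six weeks old (six per group), were infected ip with S. Typhimurium ATCC14028 (5 × 10^5 CFU, 0.5 mL). Peptide was given ip at 1, 1.5 or 2 µmol/kg 2 h post-infection. Mice were killed 10 h after treatment, and kidneys and spleens were homogenized in sterile PBS for CFU counts of translocated bacteria. PBS-treated mice served as negative control, ciprofloxacin-treated mice as positive.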

Salmonella typhimurium [13] = assay: Bactericidal activity against 2 hrs-gentamicin pre-exposed Salmonella typhimurium ATCC 14028 assessed as effect on bacterial re-growth at 10 uM measured within 6 hrs; assay type: functional, organism-based; conditions: Salmonella enterica subsp. enterica serovar Typhimurium
In short: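 RAW264.7 cells in DMEM/10% FBS were infected with S. Typhimurium ATCC14028 at MOI 10 for 1 h, then given 100 µg/mL gentamicin for 2 h at 37 °C and washed. Cells were treated with 10 µM agent for 1, 3, 6, 9 and 12 h, lysed with 0.1% Triton X-100, and surviving intracellular bacteria were serially diluted and plated for CFU.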

Compound | Activity (Salmonella typhimurium [1]) | Activity (Salmonella typhimurium [2]) | Activity (Salmonella typhimurium [3]) | viability at 8 h, 100 µM [4] | MIC (Salmonella typhimurium [5]) | hemolysis at 1 h, 100 µM [6] | Drug uptake [7] | Drug uptake [8] | MIC (Salmonella typhimurium [9]) | Drug uptake [10] | MIC (Salmonella typhimurium [11]) | Activity (Salmonella typhimurium [12]) | Activity (Salmonella typhimurium [13])
O=C(O)c1cn(C2CC2)c2cc(N3CCNCC3)c(F)cc2c1=O [CIPROFLOXACIN] | 100% | – | – | – | – | – | – | – | – | – | – | – | –
CC(C)[C@@H]1NC(=O)CNC(=O)[C@H](CC(N)=O)NC(=O)[C@H](CCCNC(=N)N)NC(=O)[C@H](Cc2ccc(O)cc2)NC(=O)[C@H](C(C)C)NC(=O)[C@@H](NC(=O)[C@@H](NC(=O)[C@H](CC(N)=O)NC(=O)[C@H](Cc2c[nH]c3ccccc23)NC(=O)[C@H](C)NC(=O)[C@H](Cc2ccccc2)NC(=O)CN)C(C)C)CSSC[C@@H](C(=O)N[C@@H](Cc2cnc[nH]2)C(=O)N[C@@H](CCCNC(=N)N)C(=O)N[C@@H](CCCNC(=N)N)C(=O)N[C@@H](C)C(=O)N[C@@H](CC(N)=O)C(=O)O)NC(=O)[C@H](C(C)C)NC(=O)[C@H](CCCNC(=N)N)NC1=O (H-GFAWNVCVYRNGVRVCHRRAN-OH; disulfide 7-16) | 33.4% | 0.43 log10CFU | 1.01 log10CFU | 94.6% | 0.81 µM (≈ 2.01 µg/mL) | 2.06% | 71.9% | 28.7% | 13 µM (≈ 32.1 µg/mL) | Not Active | 1.62 µM (≈ 4.01 µg/mL) | 0.6 log10CFU | inactive
